NadD block – inhibitors of Staphylococcus aureus NadD | purified NadD enzyme, colorimetric absorbance read-out | inhibition, % at 20 µM | 0.78% of 360,000 active; in the data active = inhibition above about 26%
SUMO1-SIM PPI – modulators of human SUMO1-mediated protein-protein interactions | P63165 | SUMO1 binding to a labelled peptide, TR-FRET, 1 h | inhibition, % at 20 µM | 0.33% of 360,000 active; in the data active = inhibition above about 37%
Target sequence (P63165 whole entry, looked up): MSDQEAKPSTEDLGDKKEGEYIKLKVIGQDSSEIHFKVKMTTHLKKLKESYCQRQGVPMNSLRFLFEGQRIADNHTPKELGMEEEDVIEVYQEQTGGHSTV
STEP inh – STEP (human) phosphatase inhibition. P54829. 0.25% of 360,000 active. inhibition, % at 20 µM. recombinant STEP, OMFP fluorogenic substrate, fluorescence;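 active = inhibition at 20 µM, scaled per plate between control wells, above about 37%, limit read from the data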;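 also: 0% = DMSO with enzyme and substrate and 100% = substrate only without enzyme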
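Also added – OMFP at 25 µM · Test system – STEP tyrosine phosphatase · Technique – FITC-channel fluorescence of OMFP product · Schedule – 20 min at room temperature, dark · Evaluation – control-normalized % inhibition with plate pattern correction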
LMPTP inh – LMPTP (human) inhibition; P24666; inhibition, % at 20 µM; 0.22% of 360,000 active; recombinant LMPTP-A, OMFP fluorogenic substrate, fluorescence intensity;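 active = compounds that cut the enzyme signal by at least half of the control window in the single-dose screen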;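 also: plate controls were DMSO wells with enzyme plus substrate for no effect and substrate without enzyme for full effect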
Target sequence (P24666 whole entry, looked up): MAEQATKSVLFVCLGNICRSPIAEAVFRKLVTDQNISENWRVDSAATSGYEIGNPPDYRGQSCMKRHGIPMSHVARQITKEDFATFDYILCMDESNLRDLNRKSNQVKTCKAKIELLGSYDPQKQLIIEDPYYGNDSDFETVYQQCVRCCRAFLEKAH
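Test system: LMPTP-A phosphatase enzyme. Amount: LMPTP-A at 0.625 nM final in the reaction. Reagent: OMFP substrate, 400 µM final. Times: 50 min at room temperature. Signal: endpoint fluorescence intensity from OMFP dephosphorylation. Read-out basis: % inhibition. Benchmarks: no-enzyme and uninhibited controls.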
DNMT1 block – blocks human DNA methyltransferase DNMT1; P26358; DNMT1 molecular beacon, Hinp1I cleavage, fluorescence; inhibition (reported as % activation of signal), % at 10 µM; 0.83% of 360,000 active; AID 588458; in the data active = inhibition above about 50%
Scp-1 inhibitor – inhibitors of human Scp-1 phosphatase; 0.88% of 340,000 active; Q9GZU7; Recombinant Scp1, phosphopeptide, malachite green phosphate absorbance; inhibition, % at 20 µM;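 active = inhibition above about 50% at 20 µM, limit read from the data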;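 also: plate controls were DMSO wells with enzyme for no effect and wells lacking enzyme for full effect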
Target sequence (Q9GZU7 76-261 limits assumed): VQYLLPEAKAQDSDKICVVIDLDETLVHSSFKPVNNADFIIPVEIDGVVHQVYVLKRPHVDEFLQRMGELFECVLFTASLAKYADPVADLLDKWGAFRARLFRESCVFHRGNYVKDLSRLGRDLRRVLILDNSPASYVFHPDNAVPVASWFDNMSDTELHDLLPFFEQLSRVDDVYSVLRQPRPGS
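Material – SCP-1 phosphatase catalytic domain, residues 76-261 · Buffer or medium – Acidic Tris acetate buffer with magnesium and detergent · Also added – Phospho 17-mer peptide substrate · Compound – single 20 µM dose, 1% DMSO · Times – 45 min room-temperature reaction, 5 min colour, 30 min stabiliser · Technique – Phosphate-binding colour reagent, absorbance read at 630 nm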
DNMT1 interf DR – beacon fluorescence artifact, dose response counter-screen. shares compounds with DNMT1 block. molecular beacon fluorescence, spectral interference counter-screen. IC50, µM. 200 tested, under 10 active. AID 602382
DNMT1 inh conf – DNMT1 inhibition confirmation, single concentration. shares compounds with DNMT1 block. DNMT1 molecular beacon HinP1I cleavage, fluorescence. inhibition, % at 10 µM. 8% of 2,300 active. AID 602385;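 active = average inhibition of at least 30% in the single-concentration confirmation test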
DNMT1 interf – beacon fluorescence artifact counter-screen | DNMT1 molecular beacon spectral interference counterscreen, fluorescence 485/520 | shares compounds with DNMT1 block | AID 602387 | activation (fluorescence interference), % at 10 µM | 1% of 2,300 active;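 active = activation of at least 30% at 10 µM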;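 also: DNMT1 catalytic domain with a HinP1I cleavage step and a FAM/dabcyl DNA beacon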
STEP conf – STEP (human) phosphatase inhibition, single concentration confirmation. shares compounds with STEP inh. recombinant STEP, OMFP fluorogenic substrate, fluorescence. inhibition, % at 20 µM. 32% of 520 active. AID 623866;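 also: 0% = enzyme with substrate plus DMSO and 100% = substrate without enzyme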
NadD inh conf – confirmation of Staphylococcus aureus NadD inhibitors | 13% of 2,000 active | purified S. aureus NadD, colorimetric enzyme assay | shares compounds with NadD block | inhibition, % at 20 µM | AID 624309; in the data active = inhibition mostly above about 42%, no sharp cut-off; inactive = mostly below about 42%
* marks the source's active call; other numbers are inactive results; / = not tested or not shown. Compounds with a hit are over-represented: about 2.4% of the library has one in this group of screens. Unless noted, no rule for the calls is given here.

SMILES	NadD block	SUMO1-SIM PPI	STEP inh	LMPTP inh	DNMT1 block	Scp-1 inhibitor	DNMT1 inh conf	DNMT1 interf	NadD inh conf	others
c1ccc(-c2cc(-c3nnc4n3N=C(c3ccc5ccccc5c3)CS4)[nH]n2)cc1	55*	-6	6	3	55*	3	6	-4	4
CCNc1ccc(Br)cc(C(=O)/C=C/c2ccccc2Cl)c1=O	34*	19	9	26	77*	-10	8	8	18
O=C(O)c1ccc2c(c1)C1C=CCC1C(c1cc3c(cc1Br)OCO3)N2 (stereo unspecified)	7	10	-3	5	12	14	/	/	/
Cc1ccccc1C(=O)Nc1ccc(N2CCCC2)cc1	3	-6	1	10	-6	8	/	/	/
Fc1cccc(NC(=S)NCc2ccc(Cl)cc2)c1	-6	-4	3	-1	0	-2	/	/	/
O=C(Nc1cccc(S(=O)(=O)NC2=NCCC2)c1)c1cc(-c2ccco2)nc2ccccc12	68*	23	6	61*	99*	90*	56*	-2	78*	DNMT1 interf DR=>99
O=C(/C=C/c1ccc(Br)cc1)NC(=S)Nc1ccc(S(=O)(=O)Nc2nccs2)cc1	54*	94*	-3	16	86*	-3	67*	-2	17	DNMT1 interf DR=>99
COC(=O)C1=C(O)/C(=C\c2ccc(CNC(=O)C(=O)Nc3ccc(C)cc3)o2)N=C1C	32*	20	5	16	96*	-7	4	4	8
CC1(C)CC1C(=O)Nc1ccc([N+](=O)[O-])cc1Br (stereo unspecified)	-7	-22	-1	-1	0	-5	/	/	/
C/C(=N\NC(=O)CSc1nc2nc(C)cc(C)n2n1)c1ccccc1	-2	4	4	-2	1	-3	/	/	/
C/C(CC(C)C)=N\NS(=O)(=O)c1ccc(C)c([N+](=O)[O-])c1	-1	-6	90*	-1	86*	1	1	10	/	STEP conf=-4
CC1CCCCC1NC(=O)COC(=O)c1c2c(nc3ccccc13)/C(=C/c1ccco1)CC2 (stereo unspecified)	85*	28	5	39	95*	68*	3	-7	42
COc1ccc(NC(=O)CSc2nc3c(cc2C#N)CN(C)CC3)cc1	30*	-8	3	21	71*	6	3	5	-8
CCN(CC)CCN1C(=O)c2oc3ccccc3c(=O)c2C1c1cccc(Br)c1 (stereo unspecified)	1	-1	3	-2	-2	-7	/	/	/
Cc1cccc(N2CC(C(=O)Nc3nnc(SCC(=O)Nc4nccs4)s3)CC2=O)c1 (stereo unspecified)	62*	2	2	2	53*	2	-1	0	7
C#Cc1ccc([C@@H]2C=C(C(=O)NCc3ccccc3)O[C@H](OCCCCO)C2)cc1	39*	3	0	5	54*	20	3	3	33
O=C(/C=C/c1ccco1)NC(=S)Nc1cc(-c2nc3ccccc3s2)ccc1Cl	52*	25	-2	5	98*	-2	2	-4	1
Cc1csc(N=Cc2ccc([N+](=O)[O-])o2)n1	36*	25	8	43	86*	/	4	-5	22
O=C(CSc1nc(-c2ccc(F)cc2)nc2c1Cc1ccccc1O2)Nc1cccc(C(=O)O)c1	10	108*	97*	88*	99*	89*	6	-14	/	STEP conf=13*
CCC(C)(C)n1nnnc1C(C(C)C)N(CCN1CCOCC1)Cc1cc2cccc(C)c2[nH]c1=O (stereo unspecified)	0	-4	1	0	-2	-2	/	/	/
CCCC(=O)c1cn(CC(=O)OC)c2ccccc12	-2	3	2	1	-3	-4	/	/	/
COc1cccc(/C=N/Nc2ncnc3c2[nH]c2ccc(C)cc23)c1OC	14	90*	77*	26	60*	20	1	-3	/	STEP conf=4
Cc1ccc(OCC(=O)Nc2ccc(N3CCCC3)cc2)cc1C	32*	3	4	6	67*	9	0	-6	-8
Cc1cccn2c(=O)c3cc(C(N)=S)c(=N)n(CCCOC(C)C)c3nc12	52*	-9	6	22	62*	-2	4	0	2
Cc1ccc(S(=O)(=O)N2CCOCC2)cc1C(=O)N(Cc1nnc(-c2ccccc2Cl)o1)C1CC1	-5	1	-1	-1	0	-14	/	/	/
SMILES	NadD block	SUMO1-SIM PPI	STEP inh	LMPTP inh	DNMT1 block	Scp-1 inhibitor	DNMT1 inh conf	DNMT1 interf	NadD inh conf	others
COC(=O)C1=C(CS(=O)(=O)c2ccc(Cl)cc2)NC(=O)NC1c1ccc(O)c(OC)c1 (stereo unspecified)	-1	0	-2	-1	-3	-8	/	/	/
Cc1ccc(-c2cc(-c3ccc(F)cc3)nc(N)c2C#N)o1	13	4	4	-1	-31	0	/	/	/
CC(=O)C[C@@H]1OC[C@H](C(C)C)N1S(=O)(=O)c1ccc(C)cc1	/	2	/	0	/	/	/	/	/
N=c1c(S(=O)(=O)c2ccc(Br)cc2)cc2c(=O)n3ccccc3nc2n1Cc1ccco1	49*	12	16	40	86*	23	5	0	12
O=C(NCCCN1CCOCC1)c1ccc2c(=O)n(Cc3cccc(Br)c3)c(=S)[nH]c2c1	-8	7	4	-5	-3	-10	/	/	/
COCCNC(=O)CN(C(=O)CCC(=O)Nc1ccccn1)c1ccc(OC)cc1	0	-2	-2	-2	-2	-2	/	/	/
Cc1cccn2c(=O)c3cc(C#N)c(=O)n(Cc4cccnc4)c3nc12	-1	-23	18	-2	-1	-8	/	/	/
COc1cccc(CNC(=O)CSc2nnc3c(n2)[nH]c2ccc(C)cc23)c1	0	-2	-2	-1	10	-1	/	/	/
CCOc1ccc2nc(N3C(=O)/C(=C/c4ccc(Cl)cc4)NC3=S)sc2c1	49*	79*	4	39	94*	55*	16	-2	12
